High-throughput results from PubChem.
MT1-MMP txn act: MT1-MMP promoter transcription activation | 86,000 tested, 0.16% active | activation factor at 10 µM | HT1080 MT1-MMP promoter luciferase reporter, luminescence, overnight; hits give high values | AID 750;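 active = activation factor of at least 2 for MT1-MMP transcription at 10 µM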
SF-1 act: activators of human nuclear receptor SF-1. 65,000 tested, 1.9% active. Q13285. CHO-K1 Gal4-SF-1 LBD luciferase reporter; % increase over DMSO SF-1-specific signal. AID 522. activation, % at 10 µM;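 active = activation above the mean activation of all tested compounds plus 3 SD, cut at about 50% in these data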
Target sequence (Q13285 whole entry, looked up, the tested form may be a part): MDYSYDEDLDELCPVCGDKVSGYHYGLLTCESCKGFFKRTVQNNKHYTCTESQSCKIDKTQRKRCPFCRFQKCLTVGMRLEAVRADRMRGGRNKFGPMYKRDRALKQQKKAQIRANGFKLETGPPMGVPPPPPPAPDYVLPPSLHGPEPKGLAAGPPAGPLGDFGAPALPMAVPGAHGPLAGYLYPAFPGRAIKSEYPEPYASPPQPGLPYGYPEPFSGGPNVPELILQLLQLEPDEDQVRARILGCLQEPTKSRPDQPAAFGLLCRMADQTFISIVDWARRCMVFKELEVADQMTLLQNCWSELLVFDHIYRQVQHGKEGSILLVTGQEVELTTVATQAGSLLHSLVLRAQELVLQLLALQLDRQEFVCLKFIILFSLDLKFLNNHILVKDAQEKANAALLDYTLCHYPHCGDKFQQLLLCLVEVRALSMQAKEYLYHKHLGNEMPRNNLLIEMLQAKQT
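material = CHO-K1 cells with Gal4–hSF-1 LBD chimera plus Gal4-driven luciferase | compound = 10 µM single point, 1% DMSO | incubation = 20 h compound exposure at 37 °C after 1 h cell settling | measured by = SteadyLite luciferase luminescence | evaluation = percent activation relative to DMSO median and mock-transfected background | control set = DMSO negative control and −SF1 background wells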
Jurkat tox 60K: cytotoxic compounds reducing Jurkat cell viability; Jurkat E6.1 viability, ATP luminescence, 48 h; inhibition, % at 4 µM; 56,000 tested, 1.2% active;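 active = inhibition above the mean inhibition of all tested compounds plus 3 SD, cut at about 28% in these data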
RORA act: activators of human nuclear receptor RORA. P35398. CHO-K1 Gal4-RORA LBD luciferase reporter, luminescence; percent increase over mock-subtracted basal signal. activation, % at 10 µM. 65,000 tested, 1.5% active. AID 560;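 active = activation above the mean of all tested compounds plus 3 SD, cut at about 49% in these data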;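 also: 0% = DMSO-treated RORA cells and 100% = added signal equal to DMSO minus mock-transfected cells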
HEK293 NFkB inh: lowers PMA/ionomycin-induced NF-kB signal in HEK293 cells | 62,000 tested, 0.21% active | inhibition, % at 3 µM | HEK-293 NF-kB luciferase reporter, luminescence;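 active = inhibition above the mean of all tested compounds plus 3 SD, cut at about 40% in these data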;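 also: 0% = stimulated DMSO wells and 100% = 10 µM reference inhibitor 5653914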
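Signal: luciferase luminescence; Material: HEK-293 cells with stable firefly luciferase reporter driven by four HIV NF-kB elements; Probe or stimulus: PMA with ionomycin; Replication: tested once; Times: 1 h compound pretreatment, then 16 h stimulation at 37 °C, 5% CO2; Benchmarks: DMSO and 10 µM reference inhibitor; Evaluation: per-plate % inhibition versus controls.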
* hit, by the source's call; nt = not tested or not shown. The list is not random: actives were taken first. Their share in the collection is about 2.9%.

SMILES	MT1-MMP txn act	SF-1 act	Jurkat tox 60K	RORA act	HEK293 NFkB inh
CCOc1ccccc1-n1nnnc1SCC(=O)NC(=O)Nc1ccc2c(c1)OCCO2	1	nt	nt	nt	nt
COc1cccc(CNc2cc(CSc3ccc(Cl)cc3)nc(C)n2)c1	1.1	nt	nt	nt	nt
Cc1ccc(-c2nnc(SCC(=O)N3CCCC3)o2)cc1	1.3	13.4	2.4	22.1	-5.5
Cc1nc2c(C(=O)N3CCN(C)CC3)cnn2c(C)c1Cc1ccc(Cl)cc1	1.2	nt	nt	nt	nt
CCOc1ccc(-c2nnc(SCC(=O)N3CCOCC3)o2)cc1	1.4	24.9	-5.5	51.6*	-18.7
COc1cccc(C(=O)Nc2ccc(N(C)C)cc2)c1OC	nt	50.3*	1.1	42.6	-24.4
Cc1cc2n(n1)C(c1ccccc1)Nc1ccccc1-2 (centres undefined)	1	7.5	1.3	-18.0	25.0
O=C(Nc1ccc(F)c(Cl)c1)c1ccc2c(=O)n3c(nc2c1)CCCCC3	1.5	73.8*	20.1	29.7	-10.3
Cc1cc2c(C)nc(-c3ccccc3)nc2o1	2*	58.0*	0.3	60.3*	-6.4
COc1ccc(NC(=O)Nc2ccc3nccnc3c2)cc1	1.3	51.0*	5.5	57.2*	-41.2
CC1(C)CC(=O)C2(CC3=C(CC(C)(C)CC3=O)O2)C(=O)C1	1	-14.1	-1.1	-16.0	3.1
Clc1ccc(Cl)c2sc(N3CCOCC3)nc12	1.3	40.5	3.6	6.6	-15.4
CCC1CCCCN1C(=O)c1cc(-c2ccc(Cl)c(Cl)c2)on1 (centres undefined)	1.6	39.7	-4.2	54.4*	-3.7
Cc1nc2c(C(=O)N3CCCCC3)cnn2c(C)c1Cc1ccccc1F	1.2	41.6	nt	75.5*	-11.7
CCC1CCCCN1C(=O)CSc1nnc(-c2ccc3c(c2)OCCO3)o1 (centres undefined)	1.2	-25.8	-0.7	2.6	21.5
COCCn1c(C)cc(C(=O)CSc2n[nH]c(N)n2)c1C	1.2	23.2	-6.4	17.9	8.7
Cc1ccc2nc(NC3=NCN(Cc4ccc5c(c4)OCO5)CN3)nc(C)c2c1	0.8	-3.5	1.8	-4.3	10.0
Cc1cccnc1NC(=O)C1CCN(S(=O)(=O)c2cccs2)CC1	0.9	nt	nt	nt	nt
CCN(CC)S(=O)(=O)c1cccc(-c2nnc(SCc3nnc(-c4cccs4)o3)n2N)c1	1.3	-1.4	nt	9.7	7.1
Cc1cc(C(=O)Nc2sc(C)c(-c3ccc(F)cc3)c2C(N)=O)no1	1.6	84.9*	-1.0	37.8	-54.4
O=C(CCc1ccccc1)Nc1ccncc1	1.2	-13.6	1.9	-8.4	12.8
CCOC(=O)C(O)(C1C(=O)CC(C)(C)CC1=O)C(F)(F)F (centres undefined)	1.3	0.5	nt	-10.3	nt
O=C(Nc1nc2ccccc2n1CCN1CCCC1)c1ccc(Cl)cc1	1.5	55.4*	-1.1	99.4*	-14.3
Cc1cccc(Cn2c(=O)n(CCCC(=O)NCc3ccco3)c(=O)c3ccccc32)c1	1.1	33.6	71.0*	54.6*	15.5
Cn1cccc1CNC(=O)Nc1ccc(Cl)c(Cl)c1	1.7	66.4*	11.5	59.6*	-1.6
SMILES	MT1-MMP txn act	SF-1 act	Jurkat tox 60K	RORA act	HEK293 NFkB inh
COc1ccc(OCC(=O)Nc2cccc(-c3nc4ccccc4o3)c2)cc1	1.4	44.1	6.8	56.7*	-1.3
COc1ccc(OC)c(N(CC(=O)NCc2cccnc2)S(C)(=O)=O)c1	1	7.9	0.0	-2.4	6.8
CCCc1cc2c(=O)c(-c3ccc4c(c3)OCCO4)coc2cc1OC(=O)c1ccco1	1.3	nt	nt	nt	nt
COc1ccc(N(CC(=O)N2CCCCC2)S(=O)(=O)c2ccccc2)c(OC)c1	0.9	-8.3	-2.6	-25.4	9.1
CCc1cc2c(=O)c(-c3ccc4c(c3)OCCO4)coc2cc1OC(=O)c1ccco1	0.6	66.2*	-12.3	29.2	16.3
CC(C)OC(=O)CSc1nnnn1-c1ccc2c(c1)OCCO2	1.5	69.0*	-1.8	54.1*	-1.8
COc1ccc(Nc2nc(C)c3ccccc3n2)cc1	2.1*	98.7*	-4.4	55.1*	-17.3
O=C(Nc1ccccc1)OCc1ccccn1	1.6	27.7	1.5	60.5*	-5.2
Cc1cc(-n2ccc(=O)[nH]c2=O)nc(-c2ccccc2)n1	1.1	0.5	0.0	-2.9	11.4
O=C(Nc1cccc(Cl)c1)c1ccc2c(=O)n3c(nc2c1)CCCCC3	0.7	59.0*	18.1	23.9	-10.5
CCCC1C(C#N)=C(N)Oc2n[nH]c(C(C)(C)C)c21 (centres undefined)	0.9	1.6	1.6	4.7	10.9
COc1cccc(C2=N/C(=C\N(C)C)C(=O)O2)c1	1.4	26.2	0.8	71.0*	-1.8
COc1ccc(NC(=O)Nc2ccc(N(C)C)cc2)cc1	1.2	29.4	-1.3	57.9*	-14.5
COCCn1c(C)cc(C(=O)COC(=O)C23CC4CC(CC(O)(C4)C2)C3)c1C	0.6	77.2*	-4.2	12.9	-26.0
CCOc1ccc2nc(SCC(=O)c3ccc(Cl)s3)sc2c1	1.2	nt	nt	nt	nt
O=C(/C=C/Nc1cccc(F)c1)c1ccco1	1.2	nt	nt	nt	nt
COc1ccc(S(=O)(=O)NCCSC(C)(C)C)cc1	1.2	nt	nt	nt	nt
CN(C(=O)c1cnccn1)c1nnc(-c2cccnc2)s1	1.1	-1.1	-6.6	6.9	0.7
O=C(Nc1cccc(-c2nc3cc(Cl)ccc3o2)c1)C1CCCO1 (centres undefined)	1.2	80.9*	3.4	37.3	-1.8
COc1cc2c(C)nc3onc(-c4ccccc4)c3c2cc1OC	1	-4.9	10.5	6.2	3.0
CC1CCCCN1C(=O)c1cc(-c2ccc(Cl)c(Cl)c2)on1 (centres undefined)	1.6	46.5	3.4	62.5*	-6.2
CC1CC(C)CN(S(=O)(=O)c2ccc(C(=O)Nc3nnc(-c4cccs4)o3)cc2)C1 (centres undefined)	1.2	-42.9	44.5*	-41.0	22.0
CCOc1ccc(N2C(=O)c3ccccc3C2=O)cc1	1.3	nt	nt	nt	nt
Cc1ccc2[nH]c(-c3cccc(N)c3)cc2c1	1.3	51.3*	3.1	55.0*	-39.2
O=C(CCc1ccccc1)Nc1c(F)cccc1F	2.3*	nt	nt	nt	nt
SMILES	MT1-MMP txn act	SF-1 act	Jurkat tox 60K	RORA act	HEK293 NFkB inh
O=C(Cn1c(=O)sc2ccccc21)Nc1ccccc1C(=O)O	1.2	-17.4	nt	-21.3	-0.7
CCOC(=O)Nc1ccc2c(c1)Nc1ccccc1S2	1.1	0.8	11.9	52.9*	5.9
Cc1cc2n(n1)C(c1ccc(N(C)C)cc1)Nc1ccccc1-2 (centres undefined)	1.3	75.0*	-0.4	13.1	-12.4
CCOC(=O)C1=C(C)NC(=O)NC1/C(C)=C/c1ccccc1 (centres undefined)	1.1	26.8	-0.4	10.3	19.9
CC(C)C(=O)Nc1cccc(-c2nc3ccccc3o2)c1	1.1	51.6*	-1.4	24.1	-1.5
CN(C)S(=O)(=O)c1ccc(N2CCN(S(=O)(=O)c3ccc(F)cc3)CC2)c(Cl)c1	0.9	-8.8	34.2*	0.5	25.9
COC(=O)c1ccc(C(NC(=O)OCc2ccccc2)/C(I)=C/[C@@H](C)C(=O)NCCc2c[nH]c3ccccc23)cc1 (some centres undefined)	1.1	nt	nt	nt	nt
O=C(NCc1cccnc1)c1ccc(CS(=O)(=O)c2ccc(Cl)cc2)o1	1	7.4	19.1	-11.1	5.3
O=C(Cc1ccc(-n2cccc2)cc1)NCc1cccs1	0.9	22.4	70.9*	1.3	37.4
